{"source": "ChEMBL document CHEMBL4028848", "about": "“Discovery of N-{4-[5-(4-Fluorophenyl)-3-methyl-2-methylsulfanyl-3H-imidazol-4-yl]-pyridin-2-yl}-acetamide (CBS-3595), a Dual p38α MAPK/PDE-4 Inhibitor with Activity against TNFα-Related Diseases” (J Med Chem, 2017)", "key": {"[1]": {"assay": "Tmax in female Sprague-Dawley rat at 30 mg/kg, po by LC-MS/MS analysis", "type": "ADME, organism-based", "settings": "in vivo"}, "[2]": {"assay": "AUC (0 to t) in male Sprague-Dawley rat at 30 mg/kg, po by LC-MS/MS analysis", "type": "ADME, organism-based", "settings": "in vivo", "procedure,_shortened": "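Rats of each sex received a single oral dose of 30 mg/kg. Plasma concentration–time profiles of parent were determined separately for females and males.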"}, "[3]": {"assay": "Apparent permeability in human Caco2 cells at 10 uM", "type": "ADME, cell-based", "settings": "Caco-2"}, "Homo sapiens": {"test_system": "Homo sapiens", "assay": "In vivo inhibition of p38 MAPKalpha in human whole blood assessed as decrease in LPS-stimulated TNFalpha level at 10 to 30 mg treated for 36 hrs followed by LPS stimulation", "type": "functional, organism-based", "procedure,_shortened": "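Ex vivo read-out in healthy volunteers after a single oral dose (10, 20 or 30 mg; placebo-controlled, single-blind, randomized). Blood drawn pre-dose and at 1, 2, 4, 9, 24 and 36 h post-dose was stimulated with LPS. TNFα release is expressed relative to the LPS-stimulated pre-dose sample of the same subject.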"}, "[4]": {"biological_target": "Dual specificity mitogen-activated protein kinase kinase 7 (Homo sapiens) (UniProt O14733)", "sequence (O14733 whole entry)": "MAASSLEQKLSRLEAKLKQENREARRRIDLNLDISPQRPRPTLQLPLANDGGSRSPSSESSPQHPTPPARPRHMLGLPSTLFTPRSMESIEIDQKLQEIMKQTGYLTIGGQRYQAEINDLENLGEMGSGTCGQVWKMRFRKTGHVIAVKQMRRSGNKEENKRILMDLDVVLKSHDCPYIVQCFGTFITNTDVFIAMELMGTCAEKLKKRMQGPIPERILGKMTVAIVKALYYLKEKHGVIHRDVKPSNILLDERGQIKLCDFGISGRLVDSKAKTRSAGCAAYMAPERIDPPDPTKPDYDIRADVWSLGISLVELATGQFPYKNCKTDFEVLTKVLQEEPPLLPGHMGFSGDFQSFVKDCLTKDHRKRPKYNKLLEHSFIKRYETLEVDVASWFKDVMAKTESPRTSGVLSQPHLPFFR", "assay": "Inhibition of MKK7beta (unknown origin) at 10 uM relative to control"}, "Rattus norvegicus [5]": {"test_system": "Rattus norvegicus", "assay": "In vivo inhibition of P38 MAPKalpha in Lewis rat assessed as decrease in LPS-stimulated TNFalpha level in serum at 10 mg/kg, po pretreated for 5 hrs followed by LPS addition measured after 1.5 hrs post dose", "type": "functional, organism-based", "procedure,_shortened": "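Lewis rats, n = 8/group: females dosed orally at 10 mg/kg at −1, −3 or −5 h relative to LPS challenge, plus one male group dosed at −1 h. Male and female vehicle controls were given at −1 h. Serum TNFα was measured after LPS and compared with vehicle.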"}, "[6]": {"biological_target": "Dual specificity mitogen-activated protein kinase kinase 6 (Homo sapiens) (UniProt P52564)", "sequence (P52564 whole entry)": "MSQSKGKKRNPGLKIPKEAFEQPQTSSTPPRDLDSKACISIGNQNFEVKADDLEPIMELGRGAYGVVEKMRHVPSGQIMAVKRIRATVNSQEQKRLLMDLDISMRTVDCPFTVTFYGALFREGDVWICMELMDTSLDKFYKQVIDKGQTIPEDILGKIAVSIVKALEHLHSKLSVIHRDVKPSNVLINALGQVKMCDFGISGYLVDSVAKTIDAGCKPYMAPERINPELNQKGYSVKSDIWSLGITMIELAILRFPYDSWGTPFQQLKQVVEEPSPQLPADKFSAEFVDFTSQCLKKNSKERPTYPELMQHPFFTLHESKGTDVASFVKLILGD", "assay": "Inhibition of MKK6 (unknown origin) assessed as decrease in p38alpha MAPK phosphorylation at 10 uM relative to control"}, "Cynomolgus monkey [7]": {"test_system": "Cynomolgus monkey", "assay": "Toxicity in cynomolgus monkey assessed as effect on mean blood preasure at 6 to 20 mg/kg, po", "type": "organism-based, Macaca fascicularis", "settings": "in vivo"}, "Cynomolgus monkey [8]": {"test_system": "Cynomolgus monkey", "assay": "In vivo inhibition of P38 MAPKalpha in cynomolgus monkey assessed as decrease in TNFalpha level in LPS-stimulated whole blood at 12 mg/kg, po pretreated followed by LPS addition measured after 1 day relative to control", "type": "functional", "settings": "Macaca fascicularis", "procedure,_shortened": "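Cynomolgus monkeys were dosed orally, then whole blood was stimulated ex vivo with LPS. TNFα release was compared with vehicle-dosed animals.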"}, "[9]": {"assay": "AUC (0 to t) in Beagle dog at 40 mg/kg, po by LC-MS/MS analysis", "type": "ADME, organism-based, Canis lupus familiaris", "settings": "in vivo", "procedure,_shortened": "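Toxicokinetics from a maximum-tolerated-dose study in four Beagle dogs given 40 mg/kg orally. Plasma levels of both parent and its predominant metabolite were monitored.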"}, "[10]": {"biological_target": "Adenosine receptor A1 (Homo sapiens) (UniProt P30542)", "sequence (P30542 whole entry)": "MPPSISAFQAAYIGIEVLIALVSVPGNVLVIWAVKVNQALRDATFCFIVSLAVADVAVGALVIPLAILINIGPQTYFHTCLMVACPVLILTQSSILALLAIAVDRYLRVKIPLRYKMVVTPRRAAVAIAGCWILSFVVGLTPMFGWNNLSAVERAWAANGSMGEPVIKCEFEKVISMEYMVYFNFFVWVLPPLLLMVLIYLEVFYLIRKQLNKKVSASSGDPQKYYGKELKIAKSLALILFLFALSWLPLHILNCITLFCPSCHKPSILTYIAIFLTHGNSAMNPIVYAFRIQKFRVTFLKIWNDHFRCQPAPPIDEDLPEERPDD", "assay": "Antagonist activity at adenosine A1 receptor (unknown origin) at 10 uM relative to control"}, "Rattus norvegicus [11]": {"test_system": "Rattus norvegicus", "assay": "Toxicity in Sprague-Dawley rat assessed as premature death at 15 to 150 mg/kg, po administered via gavage for 28 days followed by 2 weeks off without dosing", "type": "organism-based", "settings": "in vivo", "procedure,_shortened": "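Sprague–Dawley rats, 10–16 per group, 144 in total. Daily dosing for 28 days with vehicle or 15, 50 or 150 mg/kg; the top dose came from a range-finding study. Six males and six females from the control and high-dose groups were followed through a further 2-week treatment-free period. Clinical signs and histopathology recorded.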"}, "[12]": {"assay": "Drug metabolism in human primary hepatocytes assessed as CBS-3728 formation at 10 to 100 uM", "type": "ADME, cell-based, Hepatocyte"}, "Rattus norvegicus [13]": {"test_system": "Rattus norvegicus", "assay": "Toxicity in Sprague-Dawley rat assessed as hypoactivity at 2000 mg/kg, po administered via gavage measured on day 1 and 2", "type": "organism-based", "settings": "in vivo"}, "Serum": {"test_system": "Serum", "assay": "Drug uptake in male Lewis rat serum at 10 mg/kg, po by LC-MS/MS analysis", "type": "ADME, organism-based", "settings": "in vivo", "procedure,_shortened": "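Male Lewis rats were dosed orally at 10 mg/kg 1 h before an i.v. LPS challenge of 0.1 mg/kg. Serum drug concentration was measured 1.5 h after LPS.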"}, "Rattus norvegicus [14]": {"test_system": "Rattus norvegicus", "assay": "Toxicity in Sprague-Dawley rat assessed as increase in abdomen size at 150 mg/kg, po administered via gavage for daily 28 days followed by 2 weeks off without dosing", "type": "organism-based", "settings": "in vivo"}}, "note": "The source made the active and inactive calls. The calls are words filed in the database; no cut-off is given here."}
{"compound": "CC(=O)Nc1cc(-c2c(-c3ccc(F)cc3)nc([S+](C)[O-])n2C)ccn1", "note": "(stereo unspecified)", "values": [{"measurement": "Tmax", "setting": "[1]", "result": 2, "unit": "h"}, {"measurement": "AUC(0-t)", "setting": "[2]", "result": 29.8, "unit": "µM·h"}, {"measurement": "Papp at 10 µM", "setting": "[3]", "result": 18.5, "unit": "×10⁻⁶ cm/s"}, {"measurement": "inhibition", "setting": "Homo sapiens", "result": "Active"}, {"measurement": "inhibition", "setting": "[4]", "result": 101, "unit": "%"}, {"measurement": "inhibition", "setting": "Rattus norvegicus [5]", "result": "Active"}, {"measurement": "inhibition", "setting": "[6]", "result": 62, "unit": "%"}, {"measurement": "Activity", "setting": "Cynomolgus monkey [7]", "result": "Non-Toxic"}, {"measurement": "inhibition in vivo at 12 mg/kg", "setting": "Cynomolgus monkey [8]", "result": 50, "unit": "%"}, {"measurement": "AUC(0-t)", "setting": "[9]", "result": 93.4, "unit": "µM·h"}, {"measurement": "inhibition", "setting": "[10]", "result": 58, "unit": "%"}, {"measurement": "Activity", "setting": "Rattus norvegicus [11]", "result": "Non-Toxic"}, {"measurement": "Drug metabolism", "setting": "[12]", "result": "Metabolite_Detected"}, {"measurement": "Activity", "setting": "Rattus norvegicus [13]", "result": "Toxic"}, {"measurement": "Drug uptake", "setting": "Serum", "result": 689, "unit": "ng/mL"}, {"measurement": "Activity", "setting": "Rattus norvegicus [14]", "result": "Toxic"}]}
